According to ChEMBL document CHEMBL4330067, “Synthesis and mechanistic studies of diketo acids and their bioisosteres as potential antibacterial agents” (Eur J Med Chem, 2019):
pKi: −log10 of the molar value. Values after ≈ are worked out from the molar mass of the structure shown. Active and inactive are the calls of the source. The calls are words filed in the database; no cut-off is given here.

Legend:
Escherichia coli [1] = experiment: Bactericidal activity against Escherichia coli at sub-MIC after 22 hrs by spectrophotometric analysis; type: functional, organism-based
Method in brief: (§1)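 Growth kinetics in 50 mL nutrient broth seeded at approx. 2×10⁶ cells/mL, compound at 2MIC, MIC and ½MIC, 37 °C at 160 rpm. Ciprofloxacin 10 µg/mL as positive control. 1 mL aliquots taken every 2 h from 0 to 22 h. Turbidity read at 600 nm and OD plotted against time.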

Homo sapiens = species: Homo sapiens; experiment: Inhibition of human methionine aminopeptidase 1B at 100 uM using Met-AMC as substrate relative to control
Method in brief: (§2)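 Purified MetAP at 4 µM in 50 mM HEPES with 150 mM KCl and CoCl2 at 3 molar equivalents of enzyme. pH 7.5 for SpMetAP1a and EfMetAP1a, pH 8.0 for HsMetAP1b. Substrate L-Met-AMC at 50, 100 and 150 µM. Compounds (10 mM DMSO stocks) tested over 1 to 120 µM for % inhibition; Ki by Dixon method.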

Escherichia coli [2] = experiment: Bactericidal activity against Escherichia coli at 1 to 2 times MIC after 24 hrs by spectrophotometric analysis; type: functional, organism-based; method in brief: as §1
CHO = experiment: Cytotoxicity against CHO cells at 50 ug/mL after 48 hrs by MTT assay; type: cell-based, Cricetulus griseus; conditions: chinese hamster
Method in brief: (§3)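 MTT assay: cells maintained in DMEM with 10% FBS and penicillin/streptomycin at 37 °C, 5% CO2. Seeded at approx. 2×10⁴ cells/well, 24 h before treatment, then exposed to 10 to 400 µg/mL for 48 h at 37 °C. MTT (5 mg/mL stock in PBS) added for 4 h, formazan dissolved in DMSO, A570 read. Triplicate wells; viability given relative to untreated cells.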

Escherichia coli [3] = experiment: Antibacterial activity against Escherichia coli MRAE33 at 1024 ug/mL after 24 hrs by broth dilution assay relative to control; type: functional
Method in brief: (§4)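 Multidrug-resistant E. coli isolates in Luria broth, test range 8 to 1024 µg/mL (ciprofloxacin 0.49 to 63.3 µg/mL). Inoculum 10 µL of a 1000-fold diluted 0.1 OD600 culture, incubated overnight at 37 °C. OD read at 600 nm. % inhibition = (a−b)/a×100, with media and compound-colour blanks subtracted.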

[4] = Cytotoxicity against CHO cells assessed as cell viability at 100 ug/mL after 48 hrs by MTT assay relative to control; type: cell-based, Cricetulus griseus; conditions: chinese hamster, read-out: Activity; method in brief: as §3
Escherichia coli [5] = experiment: Synergistic antibacterial activity against Escherichia coli MRC17 assessed as ciprofloxacin MIC at 16 to 1024 ug/mL after 18 hrs by checkerboard method; type: functional; conditions: MRC17, 18 h
Method in brief: (§5)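 Checkerboard combination with ciprofloxacin in Mueller-Hinton broth: compound 1024 to 16 µg/mL crossed with ciprofloxacin 128 to 2 µg/mL. Inoculum 5×10⁵ CFU/mL suspension, 18 h at 37 °C. Fractional inhibitory concentration index derived from the combination.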

Escherichia coli [6] = experiment: Antibacterial activity against Escherichia coli MRAE44 at 1024 ug/mL after 24 hrs by broth dilution assay; type: functional, organism-based; method in brief: as §4
Escherichia coli [7] = experiment: Synergistic antibacterial activity against Escherichia coli MRC17 assessed as fractional inhibitory concentration index after 18 hrs in presence of ciprofloxacin by checkerboard method; type: functional
Method in brief: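 Checkerboard combination against MDR E. coli. Test agent gradient 1024–16 µg/mL crossed with ciprofloxacin 128–2 µg/mL in Mueller-Hinton broth. Wells were inoculated with a 5 × 10⁵ CFU/mL suspension and incubated 18 h at 37 °C. Interaction was expressed as the fractional inhibitory concentration index (FICI).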

Escherichia coli [8] = experiment: Anti-biofilm activity against Escherichia coli after 24 hrs by XTT assay; type: functional, organism-based
Method in brief: (§6)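 Biofilm XTT reduction assay: serial dilutions 1000 to 7.8 µg/mL in tryptic soy broth, inoculum approx. 5×10⁵ CFU/mL, 37 °C for 24 h static. Non-adherent cells removed by PBS wash, XTT added, 90 min at 37 °C in dark, absorbance at 490 nm. IC50 (50% inhibition of biofilm formation) read from dose-response curves.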

Escherichia coli [9] = experiment: Synergistic antibacterial activity against Escherichia coli MRC17 after 18 hrs in presence of ciprofloxacin by checkerboard method; type: functional; conditions: MRC17, 18 h; method in brief: as §5
Escherichia coli [10] = experiment: Antibacterial activity against Escherichia coli MRC24 after overnight incubation; type: functional; method in brief: as §4
Escherichia coli [11] = experiment: Synergistic antibacterial activity against Escherichia coli MRA11 assessed as fractional inhibitory concentration index after 18 hrs in presence of ciprofloxacin by checkerboard method; type: functional; method in brief: as §5
Escherichia coli [12] = experiment: Antibacterial activity against Escherichia coli MRC17 at 512 ug/mL after 24 hrs by broth dilution assay relative to control; type: functional; method in brief: as §4
Escherichia coli [13] = experiment: Antibacterial activity against Escherichia coli MRAE32 at 512 ug/mL after 24 hrs by broth dilution assay relative to control; type: functional; method in brief: as §4
Enterococcus faecalis [14] = experiment: Inhibition of Enterococcus faecalis methionine aminopeptidase 1A at 100 uM using Met-AMC as substrate relative to control; method in brief: as §2
Escherichia coli [15] = experiment: Antibacterial activity against Escherichia coli MRAE26 at 1024 ug/mL after 24 hrs by broth dilution assay relative to control; type: functional; method in brief: as §4
Escherichia coli [16] = experiment: Anti-biofilm activity against Escherichia coli assessed as poor cell density at 2MIC after 24 hrs by SEM analysis; type: functional, organism-based
Streptococcus pneumoniae [17] = experiment: Antibacterial activity against Streptococcus pneumoniae MTCC 655 after 24 hrs by broth dilution assay; type: functional; conditions: MTCC 655, 24 h
Method in brief: (§7)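 Broth dilution per NCCLS in nutrient broth, serial dilutions 1000 to 7.8 µg/mL, DMSO below 4% final. Inoculum approx. 2.5×10⁶ cells/mL, 37 °C with shaking at 150 rpm for 24 h. MIC taken as the lowest concentration with no visible growth. Ciprofloxacin served as positive control.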

[18] = Inhibition of Streptococcus pneumoniae methionine aminopeptidase 1A using Met-AMC as substrate by Dixon method; method in brief: as §2
[19] = Inhibition of human methionine aminopeptidase 1B using Met-AMC as substrate by Dixon method; method in brief: as §2
Pseudomonas aeruginosa [20] = experiment: Antibacterial activity against Pseudomonas aeruginosa MTCC 2453 after 24 hrs by broth dilution assay; type: functional; conditions: MTCC 2453, 24 h; method in brief: as §7
Escherichia coli [21] = experiment: Antibacterial activity against Escherichia coli MROB11 at 512 ug/mL after 24 hrs by broth dilution assay relative to control; type: functional; method in brief: as §4
Streptococcus pneumoniae [22] = experiment: Induction of cellular damage in Streptococcus pneumoniae assessed as distorted cell membrane at MIC after 1 hr by TEM analysis; type: functional, organism-based
Escherichia coli [23] = experiment: Antibacterial activity against Escherichia coli MRAE26 after overnight incubation; type: functional; method in brief: as §4
Pseudomonas aeruginosa [24] = experiment: Bactericidal activity against Pseudomonas aeruginosa at sub-MIC after 10 hrs by spectrophotometric analysis; type: functional, organism-based; method in brief: as §1
Escherichia coli [25] = experiment: Synergistic antibacterial activity against Escherichia coli MRAE33 after 18 hrs in presence of ciprofloxacin by checkerboard method; type: functional; conditions: MRAE33, 18 h; method in brief: as §5
Klebsiella pneumoniae = experiment: Antibacterial activity against Klebsiella pneumoniae ATCC 700603 after 24 hrs by broth dilution assay; type: functional; conditions: Klebsiella pneumoniae, 700603, 24 h; method in brief: as §7
Escherichia coli [26] = experiment: Synergistic antibacterial activity against Escherichia coli MRA11 assessed as ciprofloxacin MIC at 16 to 1024 ug/mL after 18 hrs by checkerboard method; type: functional; conditions: MRA11, 18 h; method in brief: as §5
Enterococcus faecalis [27] = experiment: Anti-biofilm activity against Enterococcus faecalis after 24 hrs by XTT assay; type: functional, organism-based; method in brief: as §6
Escherichia coli [28] = experiment: Antibacterial activity against Escherichia coli MRAE44 after overnight incubation; type: functional; method in brief: as §4

Cc1c(C(=O)/C=C(\O)C(=O)N[C@H](C)C(=O)O)oc2ccc(Br)cc12
Activity (Escherichia coli [1]): Active
inhibition (Homo sapiens): 87.5%
Activity (Escherichia coli [2]): Active
Activity (CHO): Non-Toxic
Activity (Escherichia coli [3]): >95%
viability at 48 h, 100 ug/mL [4]: 70%
MIC (Escherichia coli [5]): 64 µg/mL
Activity (Escherichia coli [6]): Active
fractional inhibitory concentration index (FICI) (Escherichia coli [7]): 1.5
IC50 (Escherichia coli [8]): 0.404 µg/mL (≈ 1.02 µM)
MIC (Escherichia coli [9]): 512 µg/mL
ICmax (Escherichia coli [10]): 512 µg/mL
fractional inhibitory concentration index (FICI) (Escherichia coli [11]): 1.125
Activity (Escherichia coli [12]): 100%
Activity (Escherichia coli [13]): 100%
inhibition (Enterococcus faecalis [14]): 92.7%
Activity (Escherichia coli [15]): >95%
Activity (Escherichia coli [16]): Active
MIC (Streptococcus pneumoniae [17]): 62.5 µg/mL (≈ 158 µM)
pKi [18]: 4.55
pKi [19]: 4.66
MIC (Pseudomonas aeruginosa [20]): 250 µg/mL (≈ 631 µM)
Activity (Escherichia coli [21]): 100%
Activity (Streptococcus pneumoniae [22]): Active
ICmax (Escherichia coli [23]): 1024 µg/mL
Activity (Pseudomonas aeruginosa [24]): Active
MIC (Escherichia coli [25]): 16 µg/mL
MIC (Klebsiella pneumoniae): 500 µg/mL (≈ 1260 µM)
MIC (Escherichia coli [26]): 16 µg/mL
IC50 (Enterococcus faecalis [27]): 1240 µg/mL (≈ 3140 µM)
ICmax (Escherichia coli [28]): 1024 µg/mL
